Results from ChEMBL document CHEMBL1142018, “Discovery and SAR of new benzazepines as potent and selective 5-HT(2C) receptor agonists for the treatment of obesity” (Bioorg Med Chem Lett, 2005).

Assays:
[1] = molecular target: T1, 5-hydroxytryptamine receptor 2C (Homo sapiens, UniProt P28335); experiment: Effective concentration towards 5-hydroxytryptamine 2C receptors transfected in HEK293 cells was determined by measuring [3H]phosphoinositol release; type: functional, cell-based
T1 sequence (P28335 whole entry): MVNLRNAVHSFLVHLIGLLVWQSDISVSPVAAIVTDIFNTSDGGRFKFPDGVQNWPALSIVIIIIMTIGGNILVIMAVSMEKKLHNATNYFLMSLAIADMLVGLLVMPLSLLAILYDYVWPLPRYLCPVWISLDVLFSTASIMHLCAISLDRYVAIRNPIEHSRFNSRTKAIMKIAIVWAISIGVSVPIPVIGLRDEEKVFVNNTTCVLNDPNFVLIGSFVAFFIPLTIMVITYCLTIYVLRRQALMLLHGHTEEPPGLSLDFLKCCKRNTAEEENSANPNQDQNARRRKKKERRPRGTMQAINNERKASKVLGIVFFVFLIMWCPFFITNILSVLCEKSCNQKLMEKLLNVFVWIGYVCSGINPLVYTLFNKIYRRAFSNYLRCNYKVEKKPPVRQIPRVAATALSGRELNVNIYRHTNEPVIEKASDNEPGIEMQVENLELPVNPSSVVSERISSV
Procedure, shortened: (§1)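 Functional agonism at human 5-HT2A, 5-HT2B or 5-HT2C receptors (the 2C as the INI isoform). Receptors were transiently transfected into HEK-293 cells, and the read-out was [³H]phosphoinositol turnover.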

[2] = molecular target: T2, 5-hydroxytryptamine receptor 2A (Homo sapiens, UniProt P28223); experiment: Effective concentration towards 5-hydroxytryptamine 2A receptors transfected in HEK293 cells was determined by measuring [3H]phosphoinositol release; type: functional, cell-based; procedure, shortened: as §1
T2 sequence (P28223 whole entry): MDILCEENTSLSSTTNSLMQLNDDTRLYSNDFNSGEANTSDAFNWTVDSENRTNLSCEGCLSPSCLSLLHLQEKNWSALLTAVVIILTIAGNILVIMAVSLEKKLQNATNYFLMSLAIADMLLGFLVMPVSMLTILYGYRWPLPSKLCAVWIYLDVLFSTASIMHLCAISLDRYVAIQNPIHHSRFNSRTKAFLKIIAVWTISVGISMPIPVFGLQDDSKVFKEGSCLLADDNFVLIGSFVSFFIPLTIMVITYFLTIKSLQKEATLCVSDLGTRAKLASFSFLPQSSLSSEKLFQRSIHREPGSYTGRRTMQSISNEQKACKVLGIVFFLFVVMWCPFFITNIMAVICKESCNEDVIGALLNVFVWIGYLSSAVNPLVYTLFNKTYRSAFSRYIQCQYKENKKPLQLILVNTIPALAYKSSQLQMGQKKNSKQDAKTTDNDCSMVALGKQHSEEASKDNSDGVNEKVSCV

[3] = molecular target: T3, 5-hydroxytryptamine receptor 2B (Homo sapiens, UniProt P41595); experiment: Effective concentration towards 5-hydroxytryptamine 2B receptors transfected in HEK293 cells was determined by measuring [3H]phosphoinositol release; type: functional, cell-based; procedure, shortened: as §1
T3 sequence (P41595 whole entry): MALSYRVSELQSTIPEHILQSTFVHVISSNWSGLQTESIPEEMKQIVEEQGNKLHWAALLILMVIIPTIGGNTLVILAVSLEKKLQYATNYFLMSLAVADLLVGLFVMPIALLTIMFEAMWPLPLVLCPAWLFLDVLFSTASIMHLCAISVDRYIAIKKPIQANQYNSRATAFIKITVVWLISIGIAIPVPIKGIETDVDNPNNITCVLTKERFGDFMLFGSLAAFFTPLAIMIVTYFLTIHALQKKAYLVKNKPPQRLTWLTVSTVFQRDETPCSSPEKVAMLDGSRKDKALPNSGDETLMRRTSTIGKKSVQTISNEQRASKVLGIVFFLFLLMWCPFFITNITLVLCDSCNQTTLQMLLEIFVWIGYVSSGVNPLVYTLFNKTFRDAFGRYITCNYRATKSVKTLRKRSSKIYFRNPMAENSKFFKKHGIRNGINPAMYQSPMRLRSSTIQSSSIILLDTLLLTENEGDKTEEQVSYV

[4] = molecular target: T4, 5-hydroxytryptamine receptor 2C (Homo sapiens) (UniProt P28335); experiment: Percentage maximum response relative to serotonin towards 5-hydroxytryptamine 2C receptor in HEK293 cells; type: functional, cell-based; procedure, shortened: as §1
T4 sequence (whole entry): T1 sequence (P28335 whole entry)

[5] = molecular target: T2, 5-hydroxytryptamine receptor 2A; experiment: Percentage maximum response relative to serotonin towards 5-hydroxytryptamine 2A receptor in HEK293 cells; type: functional, cell-based; procedure, shortened: as §1
[6] = molecular target: T3, 5-hydroxytryptamine receptor 2B; experiment: Percentage maximum response relative to serotonin towards 5-hydroxytryptamine 2B receptor in HEK293 cells; type: functional, cell-based; procedure, shortened: as §1
[7] = molecular target: T3, 5-hydroxytryptamine receptor 2B; experiment: Percentage maximum response relative to serotonin towards 5-hydroxytryptamine 2B receptor at 10 uM concentration in HEK293 cells; type: functional, cell-based
Rattus norvegicus = experiment: Effect on food intake after 6 hr of injection of compound by oral gavage and compared to vehicle control rats (n = 8); decreased food intake by range 10-40 mg/kg; type: functional
[8] = Rattus norvegicus, po, 6 h, read-out: ED50

`CC1CNCCc2cccc(Cl)c21` (configuration not stated) was tested, and the EC50 [1] was 0.93 µM, the EC50 ([2]; read-out: EC50) was greater than 5 µM and the EC50 ([3]; read-out: EC50) was greater than 5 µM.

`C[C@H]1CNCCc2ccc(Cl)cc21` was tested, and the Maximum response [4] was 100%, the Maximum response [5] was 70% and the Maximum response [6] was 100%.

`CC1CNCCc2c(Cl)cc(Cl)cc21` (configuration not stated) was tested, and the EC50 [1] was 0.02 µM, the EC50 ([2]; read-out: EC50) was 0.17 µM and the EC50 ([3]; read-out: EC50) was 0.84 µM.

`CC1CNCCc2c(Cl)cccc21` (configuration not stated) gave an EC50 [1] of 0.86 µM, an EC50 ([2]; read-out: EC50) greater than 5 µM and an EC50 ([3]; read-out: EC50) greater than 5 µM.

`C[C@H]1CNCCc2ccc(Cl)c(Cl)c21` showed a Maximum response [4] of 85%, a Maximum response [5] of 100% and an EC50 [1] of 0.23 µM. The EC50 ([2]; read-out: EC50) was 2.4 µM and the EC50 ([3]; read-out: EC50) was greater than 10 µM.

For `COc1cc2c(cc1Br)[C@@H](C)CNCC2`, the EC50 [1] was 0.003 µM, the EC50 ([2]; read-out: EC50) was 0.08 µM and the EC50 ([3]; read-out: EC50) was 0.22 µM.

`CC(C)Oc1cc2c(cc1Br)C(C)CNCC2` (configuration not stated) was tested, and the EC50 [1] was 0.068 µM, the EC50 ([2]; read-out: EC50) was 0.097 µM and the EC50 ([3]; read-out: EC50) was 0.23 µM.

`C[C@@H]1CNCCc2ccc(Cl)c(Cl)c21` was tested, and the Maximum response [4] was 90%, the Maximum response [5] was 35% and the Maximum response [7] was 25%. The EC50 [1] was 0.003 µM and the EC50 ([2]; read-out: EC50) was 0.135 µM.

With `CC1CNCCc2ccc(Cl)c(Cl)c21` (configuration not stated) the ED50 (Rattus norvegicus; [8]) was 40 mg/kg, the EC50 [1] was 0.006 µM and the EC50 ([2]; read-out: EC50) was 0.22 µM. It also gave an EC50 ([3]; read-out: EC50) of 1.8 µM.

In the case of `COc1ccc2c(c1)C(C)CNCC2` (configuration not stated), the EC50 [1] is reported as 0.42 µM, the EC50 ([2]; read-out: EC50) is reported as 0.94 µM and the EC50 ([3]; read-out: EC50) is reported as 0.78 µM.

`CC1CNCCc2cc(F)c(Cl)cc21` (configuration not stated) gave an ED50 (Rattus norvegicus; [8]) of 40 mg/kg, an EC50 [1] of 0.007 µM and an EC50 ([2]; read-out: EC50) of 0.072 µM. For the same molecule, the EC50 ([3]; read-out: EC50) was 0.36 µM.

With `COc1cc2c(cc1Br)C(C(C)C)CNCC2` (configuration not stated) the EC50 [1] was 0.16 µM, the EC50 ([2]; hek293) was “Not Active” and the EC50 ([3]; read-out: EC50) was 1 µM.

In the case of `CC1CNCCc2ccc(F)cc21` (configuration not stated), the EC50 [1] is reported as 0.41 µM, the EC50 ([2]; read-out: EC50) is reported as 1.6 µM and the EC50 ([3]; read-out: EC50) is reported as greater than 10 µM.

`CC1CNCCc2cc(OCc3ccccc3)c(Br)cc21` (configuration not stated) gave an EC50 [1] of 0.056 µM, an EC50 ([2]; read-out: EC50) of 0.022 µM and an EC50 ([3]; read-out: EC50) greater than 10 µM.

For `CC1CNCCc2ccc(Br)cc21` (configuration not stated), the EC50 [1] was 0.012 µM, the EC50 ([2]; read-out: EC50) was 0.51 µM and the EC50 ([3]; read-out: EC50) was 1.5 µM.

`CC1CNCCc2ccc(Cl)c(F)c21` (configuration not stated) gave an ED50 (Rattus norvegicus; [8]) of 40 mg/kg, an EC50 [1] of 0.022 µM and an EC50 ([2]; read-out: EC50) of 0.84 µM. For the same molecule, the EC50 ([3]; read-out: EC50) was greater than 10 µM.

With `COc1cc2c(cc1I)C(C)CNCC2` (configuration not stated) the ED50 (Rattus norvegicus) was 40 mg/kg, the EC50 [1] was 0.002 µM and the EC50 ([2]; read-out: EC50) was 0.061 µM. For the same molecule, the EC50 ([3]; read-out: EC50) was 0.064 µM.

Work on `CCOc1cc2c(cc1Br)C(C)CNCC2` (configuration not stated) yielded an EC50 [1] of 0.028 µM, an EC50 ([2]; read-out: EC50) of 0.11 µM and an EC50 ([3]; read-out: EC50) of 0.18 µM.

Molecule `C[C@@H]1CNCCc2ccc(Cl)cc21` has a Maximum response [4] of 100%, a Maximum response [5] of 70% and a Maximum response [6] of 100%.

Work on `COc1cc2c(cc1Br)[C@H](C)CNCC2` yielded an EC50 [1] of 0.005 µM, an EC50 ([2]; read-out: EC50) of 0.03 µM and an EC50 ([3]; read-out: EC50) of 0.03 µM.

For `CC1CNCCc2cc(O)c(Br)cc21` (configuration not stated), the EC50 [1] was 0.003 µM, the EC50 ([2]; read-out: EC50) was 0.063 µM and the EC50 ([3]; read-out: EC50) was 0.19 µM.

Molecule `CC1CNCCc2cc(Cl)c(Cl)cc21` (configuration not stated) has an ED50 (Rattus norvegicus; [8]) of 40 mg/kg, an EC50 [1] of 0.004 µM and an EC50 ([2]; read-out: EC50) of 0.016 µM. It also gave an EC50 ([3]; read-out: EC50) of 0.078 µM.

Work on `CC1CNCCc2ccccc21` (configuration not stated) yielded an EC50 [1] of 0.34 µM, an EC50 ([2]; read-out: EC50) of 1.6 µM and an EC50 ([3]; read-out: EC50) greater than 5 µM.

Work on `CCC1CNCCc2cc(OC)c(Br)cc21` (configuration not stated) yielded an EC50 [1] of 0.011 µM, an EC50 ([2]; read-out: EC50) of 0.1 µM and an EC50 ([3]; read-out: EC50) of 0.04 µM.

In the case of `COc1cc2c(cc1C(F)(F)F)C(C)CNCC2` (configuration not stated), the EC50 [1] is reported as 0.004 µM, the EC50 ([2]; read-out: EC50) is reported as 0.042 µM and the EC50 ([3]; read-out: EC50) is reported as 0.13 µM.

In the case of `COc1ccc2c(c1)CCNCC2C` (configuration not stated), the EC50 [1] is reported as 2 µM, the EC50 ([2]; read-out: EC50) is reported as greater than 10 µM and the EC50 ([3]; hek293) is reported as “Not Active”.

For `CC1CNCCc2ccc(C(F)(F)F)cc21` (configuration not stated), the ED50 (Rattus norvegicus; [8]) was 40 mg/kg, the EC50 [1] was 0.007 µM and the EC50 ([2]; read-out: EC50) was 0.1 µM. It also gave an EC50 ([3]; read-out: EC50) of 0.38 µM.

With `Clc1ccc2c(c1)CCNCC2` the Maximum response [4] was 85%, the Maximum response [5] was 100% and the Maximum response [6] was 100%. It also gave an EC50 [1] of 0.012 µM, an EC50 ([2]; read-out: EC50) of 0.09 µM and an EC50 ([3]; read-out: EC50) of 1 µM.

`CC1CNCCc2cc(Cl)ccc21` (configuration not stated) was tested, and the EC50 [1] was 0.035 µM, the EC50 ([2]; read-out: EC50) was 0.15 µM and the EC50 ([3]; read-out: EC50) was 0.53 µM.

With `COc1cc2c(cc1Br)C(C)CNCC2` (configuration not stated) the ED50 (Rattus norvegicus; [8]) was 40 mg/kg, the EC50 [1] was 0.005 µM and the EC50 ([2]; read-out: EC50) was 0.08 µM. The EC50 ([3]; read-out: EC50) was 0.1 µM.

Work on `COc1cc2c(cc1Br)CCNCC2` yielded an EC50 [1] of 0.008 µM, an EC50 ([2]; read-out: EC50) of 0.1 µM and an EC50 ([3]; read-out: EC50) of 0.4 µM.

`CC1CNCCc2ccc(Cl)cc21` (configuration not stated) gave an ED50 (Rattus norvegicus; [8]) of 40 mg/kg.

`COc1cc2c(cc1Cl)C(C)CNCC2` (configuration not stated) was tested, and the ED50 (Rattus norvegicus; [8]) was 40 mg/kg, the EC50 [1] was 0.011 µM and the EC50 ([2]; read-out: EC50) was 0.08 µM. For the same molecule, the EC50 ([3]; read-out: EC50) was 0.14 µM.
